# Reference: paper PMC11406440 (Food and chemical toxicology : an international journal …, 2024)
# Experiments:
# ear pinna cells = assay: Skin; format: in vivo, B6C3F1 mice; details: 28 days; for Skin CD4+ frequency / Skin CD4+ number / Skin CD8+ frequency / Skin CD8+ number / Skin CD11b + DCs frequency / Skin CD11b + DCs number / Skin CD11b- DCs frequency / Skin CD11b- DCs number / Skin CD45+ frequency / Skin CD45+ number / Skin Cellularity / Skin Eosinophils frequency / Skin Eosinophils number / Skin NK frequency / Skin NK number / Skin Neutrophils frequency / Skin Neutrophils number: mean ± SE
# Method in brief: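 Female B6C3F1 mice (5/group) received 25 μl/ear of acetone vehicle or 1.25, 2.5 or 5% w/v test compound on the dorsal surface of each ear, once daily for 28 days. They were euthanized about 24 h later. Single-cell suspensions were made from both auricular dLNs, half a spleen or one ear pinna. Cells were Fc-blocked (anti-CD16/32), stained with surface antibody cocktails and acquired on an LSR II, with FMO gating controls.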
# mice = details: 7 days of 10 mg/kg oral exposure; ref Das et al., 2017; cited from earlier work
structure (smiles),measurement,setting,value
"O=S(=O)(O)C(F)(F)C(F)(F)C(F)(F)C(F)(F)C(F)(F)C(F)(F)F [PFHxS, Perfluorohexane sulfonic acid]",Skin CD4+ frequency,ear pinna cells; 1.25% PFHxS,2.64 ± 0.25%
same,Skin CD4+ number,ear pinna cells; 1.25% PFHxS,2.31 ± 0.36 x 10^3
same,Skin CD8+ frequency,ear pinna cells; 1.25% PFHxS,0.36 ± 0.05%
same,Skin CD8+ number,ear pinna cells; 1.25% PFHxS,3.21 ± 0.60 x 10^2
same,Skin CD11b + DCs frequency,ear pinna cells; 1.25% PFHxS,0.64 ± 0.03%
same,Skin CD11b + DCs number,ear pinna cells; 1.25% PFHxS,5.17 ± 0.30 x 10^2
same,Skin CD11b- DCs frequency,ear pinna cells; 1.25% PFHxS,1.43 ± 0.18 %
same,Skin CD11b- DCs number,ear pinna cells; 1.25% PFHxS,12.30 ± 1.74 x 10^2
same,Skin CD45+ frequency,ear pinna cells; 1.25% PFHxS,8.29 ± 0.74%
same,Skin CD45+ number,ear pinna cells; 1.25% PFHxS,8.39 ± 0.66 x 10^4
same,Skin Cellularity,ear pinna cells; 1.25% PFHxS,9.56 ± 0.21 x 10^5
same,Skin Eosinophils frequency,ear pinna cells; 1.25% PFHxS,1.21 ± 0.20 %
same,Skin Eosinophils number,ear pinna cells; 1.25% PFHxS,1.00 ± 0.24 x 10^3
same,Skin NK frequency,ear pinna cells; 1.25% PFHxS,0.97 ± 0.11%
same,Skin NK number,ear pinna cells; 1.25% PFHxS,8.53 ± 1.49 x 10^2
same,Skin Neutrophils frequency,ear pinna cells; 1.25% PFHxS,0.23 ± 0.03%
same,Skin Neutrophils number,ear pinna cells; 1.25% PFHxS,1.79 ± 0.31 x 10^2
same,Skin CD4+ frequency,ear pinna cells; 2.5% PFHxS,3.34 ± 0.18 %
same,Skin CD4+ number,ear pinna cells; 2.5% PFHxS,2.10 ± 0.25 x 10^3
same,Skin CD8+ frequency,ear pinna cells; 2.5% PFHxS,0.41 ± 0.07 %
same,Skin CD8+ number,ear pinna cells; 2.5% PFHxS,2.52 ± 0.48 x 10^2
same,Skin CD11b + DCs frequency,ear pinna cells; 2.5% PFHxS,0.73 ± 0.08%
same,Skin CD11b + DCs number,ear pinna cells; 2.5% PFHxS,4.45 ± 0.48 x 10^2
same,Skin CD11b- DCs frequency,ear pinna cells; 2.5% PFHxS,1.23 ± 0.12 %
same,Skin CD11b- DCs number,ear pinna cells; 2.5% PFHxS,7.66 ± 1.11 x 10^2
same,Skin CD45+ frequency,ear pinna cells; 2.5% PFHxS,8.20 ± 0.74%
same,Skin CD45+ number,ear pinna cells; 2.5% PFHxS,6.35 ± 0.84 x 10^4
same,Skin Cellularity,ear pinna cells; 2.5% PFHxS,7.67 ± 0.62 x 10^5
same,Skin Eosinophils frequency,ear pinna cells; 2.5% PFHxS,1.75 ± 0.12%
same,Skin Eosinophils number,ear pinna cells; 2.5% PFHxS,1.10 ± 0.15 x 10^3
same,Skin NK frequency,ear pinna cells; 2.5% PFHxS,0.78 ± 0.07 %
same,Skin NK number,ear pinna cells; 2.5% PFHxS,4.86 ± 0.61 x 10^2
same,Skin Neutrophils frequency,ear pinna cells; 2.5% PFHxS,0.30 ± 0.05%
same,Skin Neutrophils number,ear pinna cells; 2.5% PFHxS,1.84 ± 0.33 x 10^2
same,Skin macrophage number,ear pinna cells; 5% PFHxS,increase
same,Skin CD4+ frequency,ear pinna cells; 5% PFHxS,4.51 ± 0.21 %
same,Skin CD4+ number,ear pinna cells; 5% PFHxS,5.82 ± 0.41 x 10^3
same,Skin CD8+ frequency,ear pinna cells; 5% PFHxS,0.73 ± 0.09 %
same,Skin CD8+ number,ear pinna cells; 5% PFHxS,9.37 ± 1.32 x 10^2
same,Skin CD11b + DCs frequency,ear pinna cells; 5% PFHxS,1.18 ± 0.05 %
same,Skin CD11b + DCs number,ear pinna cells; 5% PFHxS,15.10 ± 0.45 x 10^2
same,Skin CD11b- DCs frequency,ear pinna cells; 5% PFHxS,1.25 ± 0.08 %
same,Skin CD11b- DCs number,ear pinna cells; 5% PFHxS,16.10 ± 1.39 x 10^2
same,Skin CD45+ frequency,ear pinna cells; 5% PFHxS,13.48 ± 0.52 %
same,Skin Cellularity,ear pinna cells; 5% PFHxS,9.56 ± 0.31 x 10^5
same,Skin Eosinophils frequency,ear pinna cells; 5% PFHxS,2.68 ± 0.31%
same,Skin Eosinophils number,ear pinna cells; 5% PFHxS,3.49 ± 0.52 x 10^3
same,Skin NK frequency,ear pinna cells; 5% PFHxS,0.68 ± 0.04 %
same,Skin NK number,ear pinna cells; 5% PFHxS,8.76 ± 0.68 x 10^2
same,Skin Neutrophils frequency,ear pinna cells; 5% PFHxS,1.14 ± 0.37 %
same,Skin Neutrophils number,ear pinna cells; 5% PFHxS,14.10 ± 4.21 x 10^2
same,Increase in liver weight,mice,~ 60%
